# According to ChEMBL document CHEMBL5523765, “Peptidic Boronic Acid Plasmodium falciparum SUB1 Inhibitors with Improved Selectivity over Human Proteasome” (J Med Chem, 2024):
# Activity calls are given as the source filed them. The rule behind the calls is not given here.
# Assays:
# [1] = molecular target: T1, Subtilisin-like protease 1 (Plasmodium falciparum, UniProt O61142); experiment: Inhibition of recombinant Plasmodium falciparum SUB1 using Ac-CKITAQDDEESC-OH as fluorogenic substrate pre-incubated for 5 mins followed by substrate addition and measured every 3 mins for 60 mins by fluorescence based SpectraMax M5e plate reader
# T1 sequence (O61142 whole entry): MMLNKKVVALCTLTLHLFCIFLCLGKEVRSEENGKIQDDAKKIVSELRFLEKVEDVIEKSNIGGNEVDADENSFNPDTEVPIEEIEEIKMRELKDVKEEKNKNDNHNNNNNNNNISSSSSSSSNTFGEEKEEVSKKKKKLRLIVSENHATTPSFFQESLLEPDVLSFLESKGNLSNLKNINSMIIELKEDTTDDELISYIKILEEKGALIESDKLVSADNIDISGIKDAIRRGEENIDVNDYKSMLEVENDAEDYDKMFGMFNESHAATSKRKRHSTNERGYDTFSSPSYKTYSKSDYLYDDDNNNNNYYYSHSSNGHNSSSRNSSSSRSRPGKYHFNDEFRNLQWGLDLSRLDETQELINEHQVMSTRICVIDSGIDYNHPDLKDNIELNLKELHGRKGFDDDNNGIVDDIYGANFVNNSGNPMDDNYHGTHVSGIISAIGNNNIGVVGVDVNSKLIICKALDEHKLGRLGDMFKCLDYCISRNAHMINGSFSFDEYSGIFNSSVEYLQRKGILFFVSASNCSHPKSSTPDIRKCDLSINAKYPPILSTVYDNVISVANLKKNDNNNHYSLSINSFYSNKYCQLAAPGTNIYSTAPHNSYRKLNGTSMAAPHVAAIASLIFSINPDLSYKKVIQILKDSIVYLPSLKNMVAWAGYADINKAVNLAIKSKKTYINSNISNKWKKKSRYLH
# Procedure, shortened: (§1)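 Chymotrypsin-treated recombinant PfSUB1 stock (228 U/mL) was diluted 1:500 in 20 mM Tris-HCl pH 8.2, 150 mM NaCl, 12 mM CaCl2, 25 mM CHAPS. Inhibitor DMSO stocks (500 to 0.01 μM) were diluted 1:100 and preincubated with enzyme for 5 min. Fluorogenic SERA4st1F-6R12 substrate was then added (0.1 μM final), with ex 552/em 580 nm read every 3 min for 60 min.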
# [2] = Selectivity ratio IC50 for human 20s proteasome beta5 subunit mediated chymotrypsin-like activity to IC50 for Plasmodium falciparum SUB1
# [3] = molecular target: T2, Proteasome Macropain subunit MB1 (Homo sapiens, UniProt P28074); experiment: Inhibition of human 20s proteasome beta5 subunit mediated chymotrypsin-like activity using LLVY-R110 as substrate measured every three mins for 1 hr by fluorescence based SpectraMax M5e plate reader
# T2 sequence (P28074 whole entry): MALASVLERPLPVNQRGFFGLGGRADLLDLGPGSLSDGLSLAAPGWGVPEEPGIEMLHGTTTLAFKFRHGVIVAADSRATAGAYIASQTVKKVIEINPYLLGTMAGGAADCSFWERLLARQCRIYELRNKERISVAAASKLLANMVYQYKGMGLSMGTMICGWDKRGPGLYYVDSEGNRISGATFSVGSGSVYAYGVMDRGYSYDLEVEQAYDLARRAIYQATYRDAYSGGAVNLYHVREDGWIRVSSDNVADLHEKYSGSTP
# Procedure, shortened: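 Purified human 20S proteasome was diluted in TBS pH 7.4 to a 0.44 μM intermediate stock. Serial DMSO dilutions of inhibitor (1 μL) went into a 100 μL reaction with LLVY-R110 substrate, and 1 μL of proteasome stock was added to start.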
# [4] = molecular target: T1, Subtilisin-like protease 1; experiment: Inhibition of Plasmodium falciparum SUB1; procedure, shortened: as §1
# [5] = molecular target: T3, Subtilisin-like protease 1 (Plasmodium falciparum) (UniProt O61142); experiment: Inhibition of recombinant Plasmodium falciparum SUB1 using Ac-CKITAQDDEESC-OH as fluorogenic substrate at 1 uM pre-incubated for 5 mins followed by substrate addition and measured every 3 mins for 60 mins by fluorescence based SpectraMax M5e plate reader; conditions: time 65.0 min
# T3 sequence (whole entry): T1 sequence (O61142 whole entry)
SMILES,IC50 [3],IC50 [4],further results
CC[C@H](C)[C@H](NC(=O)[C@@H](NC(=O)c1ccccc1)C1CCCC1)C(=O)NCC(=O)N[C@@H](C)B(O)O,–,–,IC50 [1]: 3.2 nM
CC(=O)N[C@H](C(=O)N[C@H](C(=O)NCC(=O)N[C@H]1CCC(=O)OB1O)[C@@H](C)O)C1CCCC1,35600 nM,18.7 nM,Ratio IC50 [2]: 1900
CC[C@H](C)[C@H](NC(=O)[C@@H](NC(=O)c1cc(C)cc(C)c1)C1CCCC1)C(=O)NCC(=O)N[C@H]1CCC(=O)OB1O,1000 nM,–,–
CC(C)C[C@H](NC(=O)[C@H](Cc1ccccc1)NC(=O)c1cnccn1)B(O)O,–,–,inhibition [5]: inactive
CC(=O)N[C@H](C(=O)N[C@H](C(=O)NCC(=O)N[C@@H](C)B(O)O)[C@@H](C)O)C1CCCC1,–,9.3 nM,–
